Laboratory results as given in ChEMBL document CHEMBL2311495, “Pyrazolo[1,5-c]quinazoline derivatives and their simplified analogues as adenosine receptor antagonists: synthesis, structure-affinity relationships and molecular modeling studies” (Bioorg Med Chem, 2013).

Columns and labels:
[1] = target: T1, Adenosine receptor A2b (Homo sapiens) (UniProt P29275); assay: Antagonist activity at human adenosine A2b receptor transfected in CHO cells assessed as inhibition of NECA-induced cAMP accumulation at 1 uM by scintillation counting; type: functional, cell-based
T1 sequence (whole entry): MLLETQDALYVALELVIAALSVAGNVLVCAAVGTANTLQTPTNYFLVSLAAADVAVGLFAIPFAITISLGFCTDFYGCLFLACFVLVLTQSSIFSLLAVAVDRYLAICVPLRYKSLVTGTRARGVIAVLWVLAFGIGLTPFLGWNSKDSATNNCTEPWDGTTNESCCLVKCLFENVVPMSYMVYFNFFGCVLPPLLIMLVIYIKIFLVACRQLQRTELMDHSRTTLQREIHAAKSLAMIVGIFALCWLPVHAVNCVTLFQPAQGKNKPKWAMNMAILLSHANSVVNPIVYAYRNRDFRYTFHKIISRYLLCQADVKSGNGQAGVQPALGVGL
Procedure, shortened: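 CHO cells stably expressing hA2B (1 × 10⁶/assay), pre-incubated 10 min at 37 °C, pH 7.4, with adenosine deaminase 2 IU/ml and Ro 20-1724 as PDE inhibitor. Stimulated by 200 nM NECA, compounds tested at 1 µM, result given as percent inhibition. Stopped with cold 6% TCA, ether-extracted, cAMP measured by [³H]cAMP competition with beef adrenal binding protein.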

Adenosine receptor A2a [2] = target: T2, Adenosine receptor A2a (Homo sapiens, UniProt P29274); assay: Displacement of [3H]ZM241385 from human adenosine A2a receptor expressed in CHO cells at 1 uM by scintillation counting; type: cell-based
Procedure, shortened: (§1)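 Membranes of CHO cells expressing hA2A (50 µg protein) incubated with 1 nM [³H]ZM241385 in 50 mM Tris-HCl, 10 mM MgCl₂, pH 7.4, 60 min at 4 °C. Six to eight antagonist concentrations, or 1 µM for percent inhibition. Filtration and counting. Ki by Cheng–Prusoff from IC50, mean ± SEM of four duplicate experiments.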

[3] = target: T3, Adenosine receptor A1 (Homo sapiens) (UniProt P30542); assay: Displacement of [3H]DPCPX from human adenosine A1 receptor expressed in CHO cells at 1 uM by scintillation counting; type: cell-based
T3 sequence (whole entry): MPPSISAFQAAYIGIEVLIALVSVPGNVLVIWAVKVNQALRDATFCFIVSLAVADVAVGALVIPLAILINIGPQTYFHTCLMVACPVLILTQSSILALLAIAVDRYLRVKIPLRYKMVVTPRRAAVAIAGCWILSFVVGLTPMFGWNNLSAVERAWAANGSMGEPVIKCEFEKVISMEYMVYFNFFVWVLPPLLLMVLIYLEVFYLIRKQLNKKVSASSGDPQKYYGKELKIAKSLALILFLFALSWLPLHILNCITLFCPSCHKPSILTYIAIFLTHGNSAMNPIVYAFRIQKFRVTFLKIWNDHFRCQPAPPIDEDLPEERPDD
Procedure, shortened: (§2)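 hA1 CHO membranes (50 µg protein) incubated with 1 nM [³H]DPCPX in 50 mM Tris-HCl pH 7.4 for 120 min at 25 °C. Six to eight antagonist concentrations, or 1 µM for % inhibition. Nonspecific binding taken with 1 µM DPCPX. Bound ligand filtered and counted. Ki from IC50 via Cheng–Prusoff, four separate assays in duplicate.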

Adenosine receptor A3 [4] = target: T4, Adenosine receptor A3 (Homo sapiens, UniProt P0DMS8); assay: Displacement of [125I]AB-MECA from human adenosine A3 receptor expressed in CHO cells by scintillation counting; type: cell-based
T4 sequence (P0DMS8 whole entry): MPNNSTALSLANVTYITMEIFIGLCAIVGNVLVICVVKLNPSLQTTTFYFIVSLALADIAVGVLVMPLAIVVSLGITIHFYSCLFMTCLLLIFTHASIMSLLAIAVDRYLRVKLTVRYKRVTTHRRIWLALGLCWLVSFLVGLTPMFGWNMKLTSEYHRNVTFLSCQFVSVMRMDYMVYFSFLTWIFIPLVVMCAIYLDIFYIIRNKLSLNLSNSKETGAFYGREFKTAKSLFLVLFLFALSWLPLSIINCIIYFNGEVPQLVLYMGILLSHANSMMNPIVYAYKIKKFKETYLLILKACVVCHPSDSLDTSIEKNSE
Procedure, shortened: (§3)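 hA3 CHO membranes (50 µg protein) incubated with 0.5 nM [¹²⁵I]AB-MECA in 50 mM Tris-HCl, 10 mM MgCl₂, 1 mM EDTA, pH 7.4, for 120 min at 4 °C. Six to eight ligand concentrations, or single 1 µM for % inhibition. Nonspecific binding defined with 1 µM AB-MECA. Filtration on GF/B, counting. Ki by Cheng–Prusoff, mean ± SEM of four duplicate assays.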

[5] = target: T5, Adenosine receptor A3 (Homo sapiens) (UniProt P0DMS8); assay: Displacement of [125I]AB-MECA from human adenosine A3 receptor expressed in CHO cells at 1 uM by scintillation counting; type: cell-based; procedure, shortened: as §3
T5 sequence (whole entry): T4 sequence (P0DMS8 whole entry)

Adenosine receptor A3 [6] = target: T4, Adenosine receptor A3; assay: Activity at human adenosine A3 receptor transfected in CHO cells assessed as Cl-IB-MECA-inhibited cAMP accumulation by scintillation counting; type: functional, cell-based
Procedure, shortened: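 hA3-transfected CHO cells (1 × 10⁶/assay), trypsinised, pre-incubated 10 min at 37 °C in buffered salt/glucose medium pH 7.4 with adenosine deaminase 2 IU/ml and Ro 20-1724. cAMP response inhibited by 100 nM Cl-IB-MECA. Stopped with cold 6% TCA, ether-extracted, cAMP read by [³H]cAMP competition binding to beef adrenal binding protein. IC50 as mean ± SEM of four experiments.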

Adenosine receptor A2b = target: T6, Adenosine receptor A2b (Homo sapiens, UniProt P29275); assay: Antagonist activity at human adenosine A2b receptor transfected in CHO cells assessed as inhibition of NECA-induced cAMP accumulation by scintillation counting; type: functional, cell-based
T6 sequence (P29275 whole entry): T1 sequence (whole entry)

Adenosine receptor A2a [7] = target: T2, Adenosine receptor A2a; assay: Displacement of [3H]ZM241385 from human adenosine A2a receptor expressed in CHO cells by scintillation counting; type: cell-based; procedure, shortened: as §1
Adenosine receptor A1 = target: T7, Adenosine receptor A1 (Homo sapiens, UniProt P30542); assay: Displacement of [3H]DPCPX from human adenosine A1 receptor expressed in CHO cells by scintillation counting; type: cell-based; procedure, shortened: as §2
T7 sequence (P30542 whole entry): T3 sequence (whole entry)

T2 sequence (P29274 whole entry): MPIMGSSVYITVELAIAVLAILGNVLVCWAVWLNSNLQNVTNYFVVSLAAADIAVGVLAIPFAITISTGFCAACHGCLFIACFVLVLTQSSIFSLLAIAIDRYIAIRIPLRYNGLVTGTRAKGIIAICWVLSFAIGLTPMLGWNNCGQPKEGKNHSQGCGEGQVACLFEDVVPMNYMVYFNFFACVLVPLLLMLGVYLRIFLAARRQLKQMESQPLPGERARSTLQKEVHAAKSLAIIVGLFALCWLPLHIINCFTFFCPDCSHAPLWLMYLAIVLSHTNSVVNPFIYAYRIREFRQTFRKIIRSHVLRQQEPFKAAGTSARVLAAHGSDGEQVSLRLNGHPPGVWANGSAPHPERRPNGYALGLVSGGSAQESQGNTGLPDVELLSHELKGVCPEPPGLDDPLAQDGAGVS

inhibition [1]	inhibition (Adenosine receptor A2a [2])	inhibition [3]	Ki (Adenosine receptor A3 [4])	inhibition [5]	IC50 (Adenosine receptor A3 [6])	IC50 (Adenosine receptor A2b)	Ki (Adenosine receptor A2a [7])	Ki (Adenosine receptor A1)	Compound
3%	15%	7%	–	45%	–	–	–	–	COc1ccc(-c2cc3c4ccccc4nc(N)n3n2)cc1
6%	3%	1%	–	–	–	–	–	–	COC(=O)c1cc2c3ccccc3nc(O)n2n1
2%	1%	4%	0.252 µM	–	–	–	–	–	Oc1nc2ccccc2c2cc(-c3ccccn3)nn12
5%	1%	12%	0.101 µM	–	–	–	–	–	CCOC(=O)c1nn2c(=O)[nH]c3ccccc3c2c1C(=O)OCC
2%	1%	9%	0.68 µM	–	–	–	–	–	Nc1ccccc1-c1cc(-c2ccccc2)n[nH]1
3%	1%	6%	0.023 µM	–	0.082 µM	–	–	–	Oc1nc2ccccc2c2cc(-c3ccc(Cl)cc3)nn12
8%	2%	47%	–	39%	–	–	–	–	Oc1ccccc1-c1n[nH]c(-c2ccccc2)n1
1%	5%	2%	–	25%	–	–	–	–	O=C(NCc1ccccc1)c1cc2c3ccccc3[nH]c(=O)n2n1
–	–	–	0.6 µM	–	–	–	–	–	Nc1ccccc1-c1cc(-c2cccs2)[nH]n1
5%	9%	2%	–	–	–	–	–	–	COc1ccc(-c2cc(-c3ccccc3N)[nH]n2)cc1
2%	12%	1%	0.025 µM	–	0.088 µM	–	–	–	Cc1ccc(-c2cc3c4ccccc4nc(O)n3n2)cc1
–	–	–	0.315 µM	–	–	–	–	–	CCOC(=O)c1cc2c3ccccc3[nH]c(=O)n2n1
2%	1%	4%	0.1 µM	–	0.324 µM	–	–	–	COc1ccc(-c2cc3c4ccccc4[nH]c(=O)n3n2)cc1
3%	1%	2%	–	–	–	–	–	–	Nc1ccccc1-c1cc(-c2cccs2)n[nH]1
4%	1%	13%	–	7%	–	–	–	–	Oc1ccccc1-c1cc(-c2ccccc2)[nH]n1

Continued, compound first:

Compound	inhibition [1]	inhibition (Adenosine receptor A2a [2])	inhibition [3]	Ki (Adenosine receptor A3 [4])	inhibition [5]	IC50 (Adenosine receptor A3 [6])	IC50 (Adenosine receptor A2b)	Ki (Adenosine receptor A2a [7])	Ki (Adenosine receptor A1)
Oc1nc2ccccc2c2cc(-c3ccccc3F)nn12	1%	11%	1%	0.14 µM	–	–	–	–	–
O=C(Nc1nc2ccccc2c2cc(-c3ccccc3)nn12)c1ccccc1	4%	1%	1%	0.52 µM	–	–	–	–	–
COc1ccc(-c2cc(-c3ccccc3N)n[nH]2)cc1	–	–	–	0.48 µM	–	–	–	–	–
Oc1nc2ccccc2c2cc(-c3cccs3)nn12	6%	20%	7%	0.04 µM	–	0.263 µM	–	–	–
Oc1nc2ccccc2c2cc(-c3ccccc3)nn12	4%	1%	12%	–	28%	–	–	–	–
Nc1ccccc1-c1cc(-c2ccco2)n[nH]1	1%	6%	4%	–	1%	–	–	–	–
Nc1nc2ccccc2c2cc(-c3ccccc3)nn12	3%	5%	1%	–	15%	–	–	–	–
Oc1nc2ccccc2c2cc(-c3ccco3)nn12	3%	1%	5%	0.08 µM	–	0.138 µM	–	–	–
O=C(OCc1ccccc1)c1cc2c3ccccc3[nH]c(=O)n2n1	2%	4%	3%	–	1%	–	–	–	–
CCOC(=O)c1cc2c3ccccc3nc(O)n2n1	3%	5%	3%	–	–	–	–	–	–
COC(=O)c1cc2c3ccccc3[nH]c(=O)n2n1	–	–	–	0.44 µM	–	–	–	–	–
CCOC(=O)c1ccccc1-c1cc(-c2cccs2)n[nH]1	2%	1%	3%	–	23%	–	–	–	–
Nc1nc2ccccc2c2cc(-c3ccco3)nn12	–	–	–	–	35%	–	0.12 µM	0.08 µM	0.035 µM
Nc1nc2ccccc2c2cc(-c3cccs3)nn12	3%	20%	44%	–	18%	–	–	–	–
CC(C)OC(=O)c1cc2c3ccccc3nc(O)n2n1	4%	1%	1%	0.45 µM	–	–	–	–	–
